Molecules are shown by their SMILES. Screen size: about 2,500 compounds; about 1,200 (48%) were called active. The set was probably picked from earlier hits. This is one part of the list. Values without a mark were called inactive.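 The calls were made as follows: active = mean activation above the low control average plus 3 SD, as set in the primary screen (cut at about 12% in these data); inactive = the rest.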

This experiment deals with Troponin I, cardiac muscle (Homo sapiens) + Troponin T, cardiac muscle (Homo sapiens) + Troponin C, slow skeletal and cardiac muscles (Homo sapiens) (UniProt P19429+P45379+P63316). As to the kind of experiment: calcium sensitizers of cardiac thin filaments – biochemical, IANBD-TnC fluorescence, triplicate, confirmation (AID 504383).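 Also: 0% = DMSO at 0.472 mM calcium and 100% = DMSO at 2.9 mM calcium.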 Conditions: IANBD-labeled cardiac RTF, Ca2+ sensitivity fluorescence; at 7.2 µM; active compounds read high; scaled from EC20 to saturating calcium; tested at EC20 calcium, 0.472 mM. In short, it runs like this: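 material = labelled regulated thin filaments | probe or stimulus = Ca2+ 0.472 mM, EC20 level | dosing = single nominal compound dose of 7.2 µM | schedule = 15 min at 25 °C | signal = fluorescence intensity of labelled filaments | evaluation = fluorescence gain scaled between EC20 and EC100 calcium controls | benchmarks = low control EC20 calcium, high control EC100 calcium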
`CCn1c(O)c(/C=N/N=C/c2ccc(OC)cc2)c2cc(C3=NNC(=O)CC3)ccc21`: the activation is 20.9% (active).

As for `O=C(Nc1nc2c(s1)CN(Cc1ccccc1)CC2)c1cccc(S(=O)(=O)N2CCc3ccccc32)c1`, the activation was 5.41%.

Take `CCCCCCSc1ccc([C@@H]2[C@H]3C(=O)N(CC)C(=O)[C@H]3[C@]3(C(=O)OC)CCCCN23)cc1OC`: the activation was 6.92%.

Consider `O=C(O)CN1C(=O)/C(=C/c2ccc(SCc3ccccc3)o2)SC1=S`, for which the activation was 39.7% (active).

With `Cc1nn(-c2ccccc2)c(N2CCCC2)c1/C=C1\N=C(c2ccc(OC(C)C)cc2)OC1=O`, the activation was 9.02%.

In the case of `COCCN(C(=S)Nc1cccc(OC)c1)C1CCN(C(C)=O)CC1`, the activation was 12.8% (active).

In the case of `CC(CCc1ccc(O)cc1)NCCC(c1ccccc1)c1ccccc1` (centres undefined), the activation was 48.6% (active).

For the compound `COc1cccc2c1C(=O)c1c(O)c3c(c(O)c1C2=O)CC(O)(C(C)=O)CC3OC1CC(N(C)C)C(O)C(C)O1` (centres undefined), the activation was 6.16%.

On to `Cc1ccccc1-n1c(O)c(/C=C/C=Nc2ccccc2)c(=O)[nH]c1=O`, for which the activation was 19.4% (active).

For the compound `CN(CC(=O)NCc1ccc(Cl)cc1)S(=O)(=O)c1cccc2cccnc12`, the activation was 12.1% (active).

As for `O=C(OCCN1C(=O)c2cccc3c(N4CCOCC4)ccc(c23)C1=O)c1ccc(Cl)cc1Cl`, the activation is 39.1% (active).

For the compound `C[n+]1cc(C(=O)N2CCCCC2)ccc1/C=C/c1c[nH]c2ccccc12`, the activation is 8.02%.

As to `CCC(=O)N1CCN(c2nc(C)nc3sc(C)c(C)c23)CC1`, the activation was 4.34%.

As for `CCOc1ccc(N(C(=O)CNC(=O)c2ccco2)C(C(=O)NC2CCCC2)c2ccncc2)cc1` (centres undefined), the activation was 9.24%.

Regarding `COc1ccc(CN2CCC(C(=O)N3CCN(c4ccccc4F)CC3)CC2)cc1OC`, the activation was 8.86%.

Consider `Cc1sc(NC(=O)CSc2nnc(C(C)C)n2C)c(C#N)c1C`, for which the activation was 80.6% (active).

Regarding `CCN=C(NC#N)SCc1c(F)cccc1Cl`, the activation is 11.4%.

Regarding `CCN(CC)S(=O)(=O)c1ccc2[nH]c(=O)[nH]c2c1`, the activation is 15.6% (active).

Turning to `CCOC(=O)C1=C(C)N=c2s/c(=C/c3ccc(OCC(=O)O)c(OC)c3)c(=O)n2C1c1ccc(Cl)cc1` (centres undefined), the activation is 16.8% (active).

Regarding `COc1cccc(/C=C(/C#N)c2nc3ccccc3[nH]2)c1OC(C)C(=O)O` (centres undefined), the activation was 5.66%.

Consider `O=C1NC(=Nc2ccccc2Cl)S/C1=C\c1cc([N+](=O)[O-])ccc1O`, for which the activation was 20.8% (active).

Consider `Cc1ccc(CNC(=O)c2cc(-c3ccccc3)nn2Cc2cc(C)no2)cc1`, for which the activation was 8.67%.

As for `O=c1ccc2c(-c3ccccc3)c3ccc(O)cc3oc-2c1`, the activation was 88.1% (active).

With `COC(=O)c1ccccc1NC(=O)[C@@H]1CCC(=O)N1C1OC(=O)c2c1ccc(OC)c2OC` (some centres undefined), the activation is 3.55%.

With `O=C(CN1C(=O)NC2(CCCCC2)C1=O)Nc1ccccc1Cl`, the activation was 12.1% (active).

Turning to `CCN(C(=O)c1cc2ccccc2oc1=O)c1ccccc1`, the activation was 8.22%.

For `O=C(c1ccccc1)[C@@H]1[C@@H]2C(=O)N(c3ccc(F)cc3)C(=O)[C@@H]2C2CCCN21` (some centres undefined), the activation is 22.7% (active).

For `COc1cc(OC)c(C(=O)OC(C)C(=O)Nc2cccc(C(F)(F)F)c2)cc1OC` (centres undefined), the activation was 32.5% (active).

Consider `CCOC(=O)/C(=C/C=C1\Sc2cc(C)c(C)cc2N1CC)C(C)=O`, for which the activation was 4.3%.

For the compound `Brc1ccc2[nH]c3nc(SCCN4CCOCC4)nnc3c2c1`, the activation is 6.16%.

As for `O=C1CC(c2ccccc2)=NN1c1ccc([N+](=O)[O-])cc1`, the activation was 10.7%.

Consider `COc1ccc(Cn2nnc3ccccc32)cc1`, for which the activation is 8.45%.

Take `C=CCn1c(SCC(=O)Nc2nccs2)nnc1-c1ccco1`: the activation was 7.96%.

As for `CCOc1ccc(NC(=O)C2CCN(S(=O)(=O)c3cccnc3)CC2)cc1`, the activation was 0.88%.

For `CN(C)C=NC(=O)c1cc(C(=O)c2ccccc2Cl)c[nH]1`, the activation was 11%.

As to `Cc1ccc(NC(=O)O/N=C/c2ccc(F)cc2)cc1`, the activation was 8.78%.

For `O=S(=O)(CCN(CCS(=O)(=O)C(F)(F)F)CC1CCCO1)C(F)(F)F` (centres undefined), the activation is 17.5% (active).

On to `CCCN(CCC)S(=O)(=O)c1ccc(C(=O)OCCN2C(=O)c3cccc4c(N5CCOCC5)ccc(c34)C2=O)cc1`, for which the activation is 16.2% (active).

As to `COc1ccc(-n2c(O)c(/C=N/NS(=O)(=O)c3ccc(C)cc3)c3ccccc3c2=O)cc1OC`, the activation is 46% (active).

For `CCCCCCc1cc2cc(-c3nnc(-c4ccccc4O)o3)c(=O)oc2cc1O`, the activation is 14.4% (active).

Consider `O=C1NC2=C(C(=O)CCC2)C(c2ccccc2Cl)N1` (centres undefined), for which the activation is 10.3%.

Regarding `CCOC(=O)CN1C(=O)S/C(=C/C=C/c2ccc(N(C)C)cc2)C1=O`, the activation was 3.71%.

As to `S=C(NC1CC1)NC1CCCc2ccccc21` (centres undefined), the activation is 7.09%.

Turning to `COc1[nH]c(/N=C/c2ccccc2)c(C#N)c1C#N`, the activation was 7.9%.

Regarding `O=C(NC(=S)Nc1ccc2oc(=O)ccc2c1)c1ccco1`, the activation is 90.7% (active).

As to `CCc1ccc(C(=O)NNC(=O)c2cccc(N3C(=O)CCC3=O)c2)cc1`, the activation was 34.6% (active).

On to `CN1CCc2c(sc(/N=C/c3ccco3)c2C(N)=O)C1`, for which the activation is 10.3%.

With `COc1cccc(CNC(=O)CN(C)S(=O)(=O)c2cnc[nH]2)c1`, the activation is 151% (active).

Take `Cc1c2ccccc2nc2c(F)c(NCCO)c(F)c(F)c12`: the activation is 159% (active).

Regarding `CC(=O)Nc1ccccc1C(=O)C(=O)Nc1ccc(F)c(Cl)c1`, the activation is 7.61%.

Take `O=C(c1ccc(COc2ccccc2Br)o1)N1N=C(C(F)F)CC1(O)C(F)F` (centres undefined): the activation was 34.5% (active).

With `Cc1cc(C=C2C(=O)c3ccccc3C2=O)c(C)n1-c1ccccc1`, the activation was 94.4% (active).

For the compound `O=C(NCc1ccccc1)C1=C[C@H](C2CC2)C[C@H](OCc2ccc(CO)cc2)O1`, the activation was -0.14%.

`COC(=O)c1cc2c(C)c(C)c3ccccn3c-2c1C(=O)OC`: the activation is 5.27%.

For the compound `CCCC1C(c2ccccc2)C(C#N)(C#N)C2(C#N)CC1(N)NC2=O` (centres undefined), the activation is 10.5%.

In the case of `Cc1ccc(C(=O)NN2C(=O)/C(=C/c3cn(C)c4ccccc34)SC2=S)cc1`, the activation was 19.4% (active).

Turning to `O=C(CCC1CCCN(C(=O)C2=CCCC2)C1)N1CCN(c2ccccn2)CC1` (centres undefined), the activation is 4.61%.

For the compound `Cn1c(CN2CCCC2)nc2cc(NC(=O)COc3ccc([N+](=O)[O-])cc3)ccc21`, the activation is 8.98%.

In the case of `COc1ccccc1C1=NOC(Cn2c(=O)c3c(ncn3C)n(C)c2=O)C1` (centres undefined), the activation is 7.68%.
